Measured values: publication PMC3603146 (Nature structural & molecular biology, 2012)
One block for each molecule: values may come before it. Square brackets hold non-standard residues; d marks the D form. Peptide text beside a SMILES is read from it. Lys(Me3) = C[N+](C)(C)CCCC[C@H](N)C(=O)O

Legend:
[1] = system: XRCC1; assay: XRCC1 accumulation at single stranded breaks upon PARP1 inhibitor treatment; type: cell-based; conditions: low doses of radiation
[2] = system: poly (ADP-ribose) PAR polymer; assay: Poly; type: cell-based; conditions: Western analysis
[3] = biological target: PHF1 Tudor (WT) (Homo sapiens, UniProt O43189); assay: NMR 1H,15N HSQC titration of wild type PHF1 Tudor with histone peptides; type: binding; conditions: for NMR chemical shift / resonance perturbations in PHF1 Tudor: titration of unlabeled peptide into 15N-labeled wild type Tudor
[4] = biological target: PHF1 Tudor Y47A (Homo sapiens, UniProt O43189, Y47A); assay: NMR 1H,15N HSQC titration of PHF1 Tudor Y47A mutant; type: binding; conditions: structure of the protein remained intact
Procedure, shortened: (§1)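 Uniformly 15N-labeled mutant PHF1 Tudor (residues 14–87) was GST-purified from E. coli BL21(DE3) pLysS grown in 15NH4Cl M9 (0.5 mM IPTG), tag-cleaved and size-exclusion purified. 1H,15N HSQC spectra were recorded at 600 MHz (cryoprobe) with increasing concentrations of 12-mer histone tail peptides. Kd came from nonlinear least-squares fitting of normalized chemical shift changes versus peptide and protein concentration.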

[5] = system: GST-fusion PHF1 Tudor; assay: Pull-down of GST-fusion PHF1 Tudor with biotinylated histone peptides; type: binding, human; conditions: biotinylated peptides (H3K4, H3K9, unmodified H3: residues 1–21; H3K27, H3K36: residues 21–44), 50 mM Tris pH 7.5, 150 mM NaCl, 0.05% Nonidet P-40; anti-GST western
Procedure, shortened: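 GST-tagged human PHF1 Tudor (residues 14–87) expressed in E. coli BL21(DE3) pLysS with 0.5 mM IPTG induction, purified on glutathione beads, eluted with 0.05 M reduced glutathione, then size exclusion. The protein was incubated with C-terminally biotinylated peptides (me1/me2/me3 forms) plus streptavidin beads. Beads were washed five times in binding buffer, and bound protein was detected with HRP-conjugated anti-GST monoclonal.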

[6] = biological target: PHF1 Tudor W41A (Homo sapiens, UniProt O43189, W41A); assay: NMR 1H,15N HSQC titration of PHF1 Tudor W41A mutant; type: binding; conditions: structure of the protein remained intact
Procedure, shortened: as §1

[7] = system: HEK293T cells; type: cell-based; conditions: HA-tagged PHF1, 48 hours after transfection, compared with empty vector
Procedure, shortened: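 HEK293T cells were grown in DMEM with 10% FBS and penicillin/streptomycin. They were transiently transfected using polyethylenimine with full-length human PHF1 (C-terminal HA tag, pIRES2-EGFP; wild type, W41A or Y47A) or empty plasmid as negative control. Whole-cell lysates were collected 48 h post-transfection for Western blot with rabbit antibodies to HA, histone H3, H3K27me3 and H3K36me3.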

[8] = system: MYT1 promoter, HEK293T cells; assay: ChIP at the MYT1 promoter in HEK293T cells; type: cell-based; conditions: upon overexpression of PHF1; normalized to H3
Procedure, shortened: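 HEK293T cells were transiently transfected with empty vector, wild-type HA-PHF1 or W41A/Y47A mutants, then fixed 48 h later (1×10^7 cells, 1% formaldehyde, 14 min, room temperature). Chromatin was sonicated to ~500 bp and immunoprecipitated with 4 μg antibody and Protein A magnetic beads. qPCR was run in triplicate with 7 MYT1 primer sets (−1680 to 866 around TSS). Fold-enrichment = IgG-subtracted %Input ÷ that of reference gene PCLB4. Data are mean ± SD of three biological replicates.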

[9] = system: Oct4, Nanog, HoxA4 and HoxA11 promoters, mouse ES cells; assay: ChIP of H3K27me3 in mouse ES cells expressing Flag-PHF1; type: cell-based; conditions: stably expressing Flag-PHF1 vs empty vector; H3K27me3 to total H3; two experiments
Procedure, shortened: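 Mouse ES cells (ww6), grown on fibroblasts or with recombinant LIF, transduced with virus carrying pRTF vector (empty or Flag-PHF1); Flag-PHF1 clones selected. ChIP on 500 μg cross-linked chromatin with anti-H3 or anti-H3K27me3; qPCR with primers near the transcription start site. H3K27me3 expressed as ratio to total H3 to correct for nucleosome density; two separate ChIP experiments.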

Molecule: O=C(c1cc(Cc2n[nH]c(=O)c3ccccc23)ccc1F)N1CCN(C(=O)C2CC2)CC1 [AZD2281]
accumulation of XRCC1 at single stranded breaks [1]: loss of accumulation | poly (ADP-ribose) PAR polymer [2]: decrease in poly (ADP-ribose) PAR polymer

times weaker binding than H3K36me3 (trimethylated at other lysine residues) ([3]; relative to H3K36me3, ITC or NMR (Fig. 3a)): ~8 times
Molecule: C[C@H](N)C(=O)N[C@@H](CCCNC(=N)N)C(=O)N[C@H](C(=O)N[C@@H](CCCC[N+](C)(C)C)C(=O)N[C@@H](CCC(N)=O)C(=O)N[C@H](C(=O)N[C@@H](C)C(=O)N[C@@H](CCCNC(=N)N)C(=O)N[C@@H](CCCCN)C(=O)N[C@@H](CO)C(=O)N[C@H](C(=O)NCC(=O)O)[C@@H](C)O)[C@@H](C)O)[C@@H](C)O [H3K4me3]
NMR chemical shift / resonance perturbations in PHF1 Tudor [3]: slightly different patterns of chemical shift changes

NMR chemical shift / resonance perturbations in PHF1 Tudor [3]: large chemical shift perturbations | effect of Y47A substitution on binding to H3K36me3 [4]: disrupted binding | effect of W41A substitution on binding to H3K36me3 [6]: disrupted binding
Molecule: CC(C)[C@H](NC(=O)CNC(=O)CNC(=O)[C@@H](NC(=O)[C@H](C)N)[C@@H](C)O)C(=O)N[C@@H](CCCC[N+](C)(C)C)C(=O)N[C@@H](CCCCN)C(=O)N1CCC[C@H]1C(=O)N[C@@H](Cc1c[nH]cn1)C(=O)N[C@@H](CCCNC(=N)N)C(=O)O [H3K36me3] (H-ATGGV[Lys(Me3)]KPHR-OH; N-terminus and C-terminus assumed)
association of PHF1 Tudor in pull-down [5]: associated most strongly

B1: wild type PHF1: full length hPHF1 expressed in HEK293T (HA-tag) or K562 cells (Flag) (protein, UniProt O43189 1-567, looked up)
chain: MAQPPRLSRSGASSLWDPASPAPTSGPRPRLWEGQDVLARWTDGLLYLGTIKKVDSAREVCLVQFEDDSQFLVLWKDISPAALPGEELLCCVCRSETVVPGNRLVSCEKCRHAYHQDCHVPRAPAPGEGEGTSWVCRQCVFAIATKRGGALKKGPYARAMLGMKLSLPYGLKGLDWDAGHLSNRQQSYCYCGGPGEWNLKMLQCRSCLQWFHEACTQCLSKPLLYGDRFYEFECCVCRGGPEKVRRLQLRWVDVAHLVLYHLSVCCKKKYFDFDREILPFTSENWDSLLLGELSDTPKGERSSRLLSALNSHKDRFISGREIKKRKCLFGLHARMPPPVEPPTGDGALTSFPSGQGPGGGVSRPLGKRRRPEPEPLRRRQKGKVEELGPPSAVRNQPEPQEQRERAHLQRALQASVSPPSPSPNQSYQGSSGYNFRPTDARCLPSSPIRMFASFHPSASTAGTSGDSGPPDRSPLELHIGFPTDIPKSAPHSMTASSSSVSSPSPGLPRRSAPPSPLCRSLSPGTGGGVRGGVGYLSRGDPVRVLARRVRPDGSVQYLVEWGGGGIF
modifications: full-length HA or Flag tag
global level of H3K27me3 [7]: decrease in the global level of H3K27me3 | H3K27me3 levels at MYT1 [8]: substantially reduced

B2: W41A: PHF1 mutant impaired in H3K36me3 binding; HA-tagged, GFP-fusion or in Flag-PHF1-PRC2 complex according to the test (protein, UniProt O43189 1-567, looked up, variant W41A)
PHD finger protein 1: MAQPPRLSRSGASSLWDPASPAPTSGPRPRLWEGQDVLARATDGLLYLGTIKKVDSAREVCLVQFEDDSQFLVLWKDISPAALPGEELLCCVCRSETVVPGNRLVSCEKCRHAYHQDCHVPRAPAPGEGEGTSWVCRQCVFAIATKRGGALKKGPYARAMLGMKLSLPYGLKGLDWDAGHLSNRQQSYCYCGGPGEWNLKMLQCRSCLQWFHEACTQCLSKPLLYGDRFYEFECCVCRGGPEKVRRLQLRWVDVAHLVLYHLSVCCKKKYFDFDREILPFTSENWDSLLLGELSDTPKGERSSRLLSALNSHKDRFISGREIKKRKCLFGLHARMPPPVEPPTGDGALTSFPSGQGPGGGVSRPLGKRRRPEPEPLRRRQKGKVEELGPPSAVRNQPEPQEQRERAHLQRALQASVSPPSPSPNQSYQGSSGYNFRPTDARCLPSSPIRMFASFHPSASTAGTSGDSGPPDRSPLELHIGFPTDIPKSAPHSMTASSSSVSSPSPGLPRRSAPPSPLCRSLSPGTGGGVRGGVGYLSRGDPVRVLARRVRPDGSVQYLVEWGGGGIF
modifications: HA, GFP or Flag tag
global level of H3K27me3 [7]: no effect on the H3K27me3 level

B3: Y47A: PHF1 mutant impaired in H3K36me3 binding; HA-tagged, GFP-fusion or in Flag-PHF1-PRC2 complex according to the test (protein, UniProt O43189 1-567, looked up, variant Y47A)
PHD finger protein 1: MAQPPRLSRSGASSLWDPASPAPTSGPRPRLWEGQDVLARWTDGLLALGTIKKVDSAREVCLVQFEDDSQFLVLWKDISPAALPGEELLCCVCRSETVVPGNRLVSCEKCRHAYHQDCHVPRAPAPGEGEGTSWVCRQCVFAIATKRGGALKKGPYARAMLGMKLSLPYGLKGLDWDAGHLSNRQQSYCYCGGPGEWNLKMLQCRSCLQWFHEACTQCLSKPLLYGDRFYEFECCVCRGGPEKVRRLQLRWVDVAHLVLYHLSVCCKKKYFDFDREILPFTSENWDSLLLGELSDTPKGERSSRLLSALNSHKDRFISGREIKKRKCLFGLHARMPPPVEPPTGDGALTSFPSGQGPGGGVSRPLGKRRRPEPEPLRRRQKGKVEELGPPSAVRNQPEPQEQRERAHLQRALQASVSPPSPSPNQSYQGSSGYNFRPTDARCLPSSPIRMFASFHPSASTAGTSGDSGPPDRSPLELHIGFPTDIPKSAPHSMTASSSSVSSPSPGLPRRSAPPSPLCRSLSPGTGGGVRGGVGYLSRGDPVRVLARRVRPDGSVQYLVEWGGGGIF
modifications: HA, GFP or Flag tag
global level of H3K27me3 [7]: no effect on the H3K27me3 level

B4: Flag-PHF1: Flag-tagged PHF1 stably expressed in mouse ES cells (protein, UniProt Q9Z1B8 1-559, looked up)
PHD finger protein 1: MAQLPRLSRLGAPSLWDPASPAPTSGPRPRLWEGQDVLARWTDGLLYLGTIKKVDSAREVCLVQFEDDSQFLVLWKDISPAALPGEELLCCVCRSETVVPGNRLVSCEKCRHAYHQDCHVPRAPAPGEGEGASWVCRQCVFAIATKRGGALKKGPYARAMLGMKLSLPYGLKGLDWDAGHLSNRQQSYCYCGGPGEWNLKMLQCRSCLQWFHEACTQCLSKPLLYGDRFYEFECCVCRGGPEKVRRLQLRWVDVAHLVLYHLSVCCKKKYFDFDREILPFTSENWDSLLLGELSDTPKGERSSQLLSALNSHKDRFISGREIKKRKCLFGLHARTPPPVELLTGDGAPTSFPSGQGPGGGVSRPLGKRWRSEPEPLRRRQKGKVEELGPPTAAHSRHGSREQRALQASVSPPPPSPNQSYEGSSGYNFRPTDARCLPSSPIRMFASFHPSASTAGTSGDSEPPDRSPLGLHIGFPTDTPKSSPHSVTASSSSVPALTPGFSRHSPPSPLCRSLSPGTGGGVRGGVSYLSRGDPVRVLARRVRPDGSVQYLVEWGGGGIF
modifications: Flag tag
H3K27me3 level at HoxA4 and HoxA11 [9]: comparable H3K27me3 level | H3K27me3 signal at Oct4 and Nanog [9]: reproducible decrease of the H3K27me3 signal
